HDAC3 inhib – human HDAC3 inhibition | recombinant HDAC3, fluorogenic peptide/trypsin coupled, fluorescence | 0.15% of 320,000 active | O15379 | inhibition, % at 8.3 µM | AID 2718; in the data active = inhibition above about 26%, passing the limit was not always enough
Target sequence (O15379 whole entry, looked up): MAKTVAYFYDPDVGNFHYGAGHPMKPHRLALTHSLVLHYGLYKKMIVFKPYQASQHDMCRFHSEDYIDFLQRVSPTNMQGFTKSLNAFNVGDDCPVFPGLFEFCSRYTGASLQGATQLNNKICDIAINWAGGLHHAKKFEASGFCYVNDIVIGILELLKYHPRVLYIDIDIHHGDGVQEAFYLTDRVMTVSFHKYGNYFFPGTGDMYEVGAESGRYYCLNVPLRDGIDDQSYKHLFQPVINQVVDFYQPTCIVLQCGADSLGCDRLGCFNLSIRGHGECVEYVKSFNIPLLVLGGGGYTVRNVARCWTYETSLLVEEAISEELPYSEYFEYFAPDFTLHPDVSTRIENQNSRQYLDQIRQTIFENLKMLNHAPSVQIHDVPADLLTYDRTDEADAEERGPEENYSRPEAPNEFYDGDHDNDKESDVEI
SENP1 FRET inh – blocks the human SENP1 SUMO protease catalytic domain; recombinant SENP1 catalytic domain, CyPet-SUMO1-YPet FRET cleavage; inhibition, % at 10 µM; Q9P0U3; 0.21% of 360,000 active;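 active = inhibition at least 30% at 10 µM, raw YFP signal under a set limit, fluorescence ratio 0.5 to 1.5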;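 note: 0% = enzyme with DMSO and 100% = no enzyme wells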
Target sequence (Q9P0U3 419-644 limits assumed): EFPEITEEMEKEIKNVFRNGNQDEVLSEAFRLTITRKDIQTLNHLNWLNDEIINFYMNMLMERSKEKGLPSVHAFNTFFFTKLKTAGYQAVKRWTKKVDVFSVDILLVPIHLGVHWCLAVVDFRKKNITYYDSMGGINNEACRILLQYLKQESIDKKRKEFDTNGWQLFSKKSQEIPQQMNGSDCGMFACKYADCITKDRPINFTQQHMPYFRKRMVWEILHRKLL
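Assay system: hSENP1 catalytic domain, recombinant. Amount: SENP1 enzyme, 20 pM final. Schedule: 50 min reaction, RT, dark. Technique: FRET, CFP and YFP emission. Control set: no-enzyme wells low, DMSO-plus-enzyme wells high control.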
PfM18AAP inh-1 – blocks P. falciparum M18 aspartyl aminopeptidase. recombinant PfM18AAP, H-Glu-NHMec fluorogenic cleavage. inhibition, % at 7.35 µM. 1.2% of 290,000 active. AID 1822;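 active = inhibition above the campaign mean inhibition over all tested compounds plus 3 SD, cut at about 28% in these data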;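 note: 0% = plate median of test compound wells and 100% = 2 mM ZnCl2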
FXN GAA850 act – increases GAA850 frataxin promoter reporter activity | activation, % at 6 µM | AID 540364 | HEK293 lucGAA850 FXN promoter luciferase reporter, 24 h; percent of 10 µM SAHA response | 0.56% of 360,000 active;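 active = activation above the average of all compounds screened plus 3 SD, cutoff fixed separately per campaign, cut at about 7.5% in these data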;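 note: 0% = DMSO wells and 100% = 10 µM SAHA wells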
CTSL1 counter-1 – cathepsin L1 inhibition, PFM18AAP counter-screen | AID 1906 | recombinant F. hepatica cathepsin L1, Z-Leu-Arg-MCA fluorescence | 0.49% of 300,000 active | inhibition, % at 5.96 µM;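 active = inhibition above the mean of all tested compounds plus 3 SD, set per screening campaign, cut at about 17% in these data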;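 note: 0% = plate median of test compound wells and 100% = 1 µM Z-Phe-Ala-diazomethylketone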
AHR activator – activators of human aryl hydrocarbon receptor; 2.5% of 320,000 active; AID 2796; activation, % at 5 µM; AHR-responsive luciferase reporter cells, luminescence; P35869; in the data active = activation above about 47%;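 note: 0% = vehicle wells and 100% = reference agonist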
PfM18AAP inh-2 – PfM18AAP inhibition, confirmation | shares compounds with PfM18AAP inh-1 | recombinant PfM18AAP, H-Glu-NHMec fluorogenic cleavage | inhibition, % at 7.35 µM | 28% of 2,400 active | AID 2170;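 active = mean inhibition over replicate wells above the hit cutoff set for the earlier primary screen, cut at about 29% in these data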;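 note: 0% = median of test compound wells and 100% = 2 mM ZnCl2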
CTSL1 counter-2 – Cathepsin L (human) inhibition, confirmation | shares compounds with PfM18AAP inh-1 | inhibition, % at 5.96 µM | AID 2178 | purified cathepsin L1, Z-Leu-Arg-MCA fluorescence | 2,400 tested, under 10 active;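 active = average inhibition across replicates above the hit cutoff set in the earlier primary screen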;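 note: 0% = median of test compound wells and 100% = Z-Phe-Ala-diazomethylketone 1 µM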
Starred values were filed as active, the others as inactive. Sampled rows, rich in hits. Any-hit rate of the full collection: about 4.2%.

For CC(=O)c1sc2nsc(SCCN3CCCC3)c2c1N the results were HDAC3 inhib 6, SENP1 FRET inh 15, PfM18AAP inh-1 32*, FXN GAA850 act 2, CTSL1 counter-1 -2, AHR activator 2, PfM18AAP inh-2 -39 and CTSL1 counter-2 0.
For CCCc1cc(=O)[nH]c(=S)[nH]1 the results were HDAC3 inhib -1, SENP1 FRET inh 1, PfM18AAP inh-1 44*, FXN GAA850 act -3, CTSL1 counter-1 -3, AHR activator 0, PfM18AAP inh-2 -36 and CTSL1 counter-2 -6.
COc1cc(/C=N/Nc2nncn2N)ccc1OCc1c(C)no[n+]1[O-] was read as HDAC3 inhib 1, SENP1 FRET inh 3, PfM18AAP inh-1 51*, FXN GAA850 act -2, CTSL1 counter-1 3, AHR activator 3, PfM18AAP inh-2 -6 and CTSL1 counter-2 5.
Screening Cc1cccc(OCCSc2nc(N)cc(N)n2)c1 returned HDAC3 inhib 14, SENP1 FRET inh 2, PfM18AAP inh-1 42*, FXN GAA850 act 4, CTSL1 counter-1 -1, AHR activator 1, PfM18AAP inh-2 8 and CTSL1 counter-2 0.
For Cc1snc2sc(C(=O)c3ccc(F)cc3)c(N)c12 the results were HDAC3 inhib 2, SENP1 FRET inh -38, PfM18AAP inh-1 41*, FXN GAA850 act 3, CTSL1 counter-1 3, AHR activator 5, PfM18AAP inh-2 -38 and CTSL1 counter-2 5.
For c1ccc(-c2ccc(-n3ccnc3)cc2)cc1 the results were HDAC3 inhib 2, SENP1 FRET inh 2, PfM18AAP inh-1 -7, FXN GAA850 act 2, CTSL1 counter-1 -1 and AHR activator 19.
For CNC(=O)c1ccc(CN(C)C(=O)c2cccc(S(=O)(=O)N3CCc4ccccc4C3)c2)cc1 the results were SENP1 FRET inh 2 and FXN GAA850 act 1.
COC(=O)c1cccc(N2C(=O)C[C@](Sc3ccc(C)cc3)(C(=O)OC)[C@H]2c2ccccc2)c1 was read as SENP1 FRET inh 0.
Screening Nc1nc(-c2ccco2)nn1C(=O)c1cccnc1 returned HDAC3 inhib 18, SENP1 FRET inh 1, PfM18AAP inh-1 1, FXN GAA850 act 1, CTSL1 counter-1 -3 and AHR activator 1.
For O=c1cc(CN2CCN(c3ccccc3O)CC2)nc2sccn12 the results were HDAC3 inhib -8, SENP1 FRET inh -43, PfM18AAP inh-1 35*, FXN GAA850 act -2, CTSL1 counter-1 -1, AHR activator 3, PfM18AAP inh-2 -13 and CTSL1 counter-2 -1.
For O=C(Nc1ccc(Oc2ccccc2)cc1)c1csc([C@@H]2O[C@H](CO)[C@H](O)[C@H](O)[C@H]2O)n1 the results were SENP1 FRET inh 4 and FXN GAA850 act -1.
NC(=O)N/N=C/c1coc2ccc(O)cc2c1=O was read as HDAC3 inhib -4, SENP1 FRET inh 0, PfM18AAP inh-1 66*, FXN GAA850 act 0, CTSL1 counter-1 6, AHR activator 1, PfM18AAP inh-2 57* and CTSL1 counter-2 -3.
Nc1nc(N)nc(-c2ccc([N+](=O)[O-])o2)n1 was read as SENP1 FRET inh -13 and FXN GAA850 act 0.
O=C(NCCC1CCCC1)c1cccs1 was read as HDAC3 inhib 5, SENP1 FRET inh 1, PfM18AAP inh-1 53*, FXN GAA850 act 3, CTSL1 counter-1 -4, AHR activator 3, PfM18AAP inh-2 -39 and CTSL1 counter-2 -10.
For Nc1c(C(=O)Nc2ccc(F)cc2)sc(=S)n1-c1ccccc1F the results were HDAC3 inhib -6, SENP1 FRET inh 2, PfM18AAP inh-1 48*, FXN GAA850 act 2, CTSL1 counter-1 4, AHR activator 0, PfM18AAP inh-2 -6 and CTSL1 counter-2 0.
`CC1C/C(=N/N2C(=O)CSC2=S)CC(C)(C)C1` (centres undefined) gave HDAC3 inhib -3, SENP1 FRET inh -1, PfM18AAP inh-1 38*, FXN GAA850 act -1, CTSL1 counter-1 3, AHR activator 2, PfM18AAP inh-2 -20 and CTSL1 counter-2 -3.
`COc1ccc(-c2csc(NC(=O)CSc3ncn[nH]3)n2)cc1OC` gave HDAC3 inhib 14, SENP1 FRET inh 2, PfM18AAP inh-1 66*, FXN GAA850 act 3, CTSL1 counter-1 6, AHR activator 30, PfM18AAP inh-2 49* and CTSL1 counter-2 0.
For COc1cccc(NC(=O)CSc2nc3c([nH]c4ccccc43)c(=O)n2C)c1 the results were HDAC3 inhib -3, SENP1 FRET inh 1, PfM18AAP inh-1 0, FXN GAA850 act 2, CTSL1 counter-1 2 and AHR activator 17.
O=C(Nn1cnnc1)c1csc2ccccc12 was read as HDAC3 inhib -1, SENP1 FRET inh 0, PfM18AAP inh-1 72*, FXN GAA850 act 2, CTSL1 counter-1 -2, AHR activator 3, PfM18AAP inh-2 73* and CTSL1 counter-2 -5.
`Cc1nn(-c2ccccc2)c2nc(N)c(C#N)c(-c3ccc(O)c(O)c3)c12` gave HDAC3 inhib 2, SENP1 FRET inh -13, PfM18AAP inh-1 70*, FXN GAA850 act -1, CTSL1 counter-1 0, AHR activator 8, PfM18AAP inh-2 48* and CTSL1 counter-2 0.
For Cn1ccc(C(=O)NC(=S)Nc2ccc([N+](=O)[O-])cc2O)n1 the results were HDAC3 inhib 7, SENP1 FRET inh 1, PfM18AAP inh-1 34*, FXN GAA850 act 1, PfM18AAP inh-2 41* and CTSL1 counter-2 -4.
`CNC(=S)n1cnc(N)n1` gave HDAC3 inhib 5, SENP1 FRET inh 3, PfM18AAP inh-1 40*, FXN GAA850 act -2, CTSL1 counter-1 0, AHR activator -1, PfM18AAP inh-2 -34 and CTSL1 counter-2 0.
COc1ccc(Cc2nc3ccc(C(=O)N4CCCCC4CCO)cc3o2)cc1 (centres undefined) was read as HDAC3 inhib inconclusive, SENP1 FRET inh 3, PfM18AAP inh-1 -2, FXN GAA850 act 2, CTSL1 counter-1 -4 and AHR activator 2.
Screening CCc1ccc(C(C#N)=CC=Cc2ccccc2)cc1 returned SENP1 FRET inh 0 and FXN GAA850 act 2.
